# Rin1 Abl inh: human Rin1-Abl interaction inhibition; P00519+Q13671; 360,000 compounds, 0.4% hits; inhibition, % at 7.35 µM; AID 588664; TR-FRET Rin1/Abl binding, biochemical; in the data active means inhibition above about 5%, passing the limit was not always enough
# TbMetRS inhib: Trypanosoma brucei MetRS inhibition | purified T. brucei MetRS, ATP depletion, Kinase-Glo luminescence | inhibition, % at 11.9 µM | 360,000 compounds, 0.4% hits | AID 624268;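 active means inhibition above a per-plate cutoff of the control wells' mean inhibition plus 3 SD, cut at about 5.5% in these data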;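 further: 0% = DMSO wells median and 100% = median of wells with control inhibitor compound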
#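 Material: T. brucei methionyl-tRNA synthetase, purified; reagent: substrates ATP, L-methionine and bulk Escherichia coli tRNA; dosing: 11.9 µM single point; timing: 15 min plus 2 h at 25 °C; detection: luminescence of leftover ATP; evaluation: % inhibition; control set: DMSO-only wells as low control; replicates: singlicate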
# H9c2 protect: myocardial damage modulation in H9c2 cells; H9c2 cardiomyocytes, H2O2 injury protection, ATPLite, 2 h; protection from H2O2 cell death, % at 20 µM; 360,000 compounds, 0.63% hits; AID 588492;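 active means compounds giving at least 50% protection of heart cells from peroxide-induced death in the single-dose screen, raw or plate-pattern-corrected value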;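 further: 0% = DMSO wells with peroxide and 100% = DMSO wells without peroxide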
# PKA-R1A activ: PKA-R1A complex activation; AID 504707; P00514+P68181; activation, % at 11.4 µM; PKA-R1A dissociation, Cy5-IP20 fluorescence polarization; scaled: DMSO 0%, 113 µM cGMP 100%; 340,000 compounds, 0.083% hits;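 active means percent activation above the mean of all tested compounds plus 3 SD, cut at about 19% in these data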;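 further: higher means more PKAc released from R1A so a rise in polarization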
# PKA-R2B activ: PKA-R2B complex activation | P22694+P31323 | PKA-R2B holoenzyme dissociation, Cy5-IP20 fluorescence polarization; R2B truncated from residue 108, S112A mutant; 0% DMSO only, 100% 113 µM cGMP | activation, % at 11.4 µM | 340,000 compounds, 0.079% hits;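 active means activation above a cutoff set at the mean over all compounds plus 3 SD, cut at about 18% in these data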;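 further: higher means more holoenzyme dissociation and a rise in polarization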
# Target sequence (P31323 whole entry, looked up, other chains not shown, the tested form may be a part): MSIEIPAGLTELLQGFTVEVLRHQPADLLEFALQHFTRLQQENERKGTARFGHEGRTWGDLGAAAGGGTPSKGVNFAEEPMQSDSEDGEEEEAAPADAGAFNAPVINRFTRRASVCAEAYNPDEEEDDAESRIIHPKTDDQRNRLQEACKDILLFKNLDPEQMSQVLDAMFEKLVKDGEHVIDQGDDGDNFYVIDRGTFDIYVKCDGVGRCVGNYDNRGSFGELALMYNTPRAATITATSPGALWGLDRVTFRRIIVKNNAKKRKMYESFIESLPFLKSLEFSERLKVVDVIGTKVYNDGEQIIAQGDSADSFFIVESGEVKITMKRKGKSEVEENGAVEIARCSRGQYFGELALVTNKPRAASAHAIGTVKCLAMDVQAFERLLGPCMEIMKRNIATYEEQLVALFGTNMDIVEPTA
# Rin1 Abl conf: confirmation of inhibitors of human Rin1-Abl interaction. 1,300 compounds, 49% hits. AID 602124. inhibition, % at 7.35 µM. shares compounds with Rin1 Abl inh. TR-FRET Rin1-Abl binding, purified proteins
# GFP quench-1: counter-screen for Rin1-Abl inhibitors: GFP fluorescence quenchers | inhibitors/quenchers counterscreen | AID 602125 | 1,300 compounds, 8.5% hits | shares compounds with Rin1 Abl inh | inhibition, % at 6.75 µM;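 further: ABL1-eGFP fusion protein alone without its partner RIN1-SBP; 0% = protein with vehicle and 100% = wells lacking protein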
# GFP quench DR: quenches GFP in dose response, Rin1-Abl counter-screen. IC50, µM. 230 tested, under 10 active. shares compounds with Rin1 Abl inh. GFP fluorescence interference/quenching counterscreen; call rule not given here;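 further: ABL1-eGFP fusion protein alone without its RIN1 binding partner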
# GFP quench-2: quenches GFP fluorescence in Rin1-Abl counterscreen; GFP fluorescence quenching counterscreen, biochemical; AID 602397; IC50, µM; shares compounds with Rin1 Abl inh; 25 tested, under 10 active; call rule not given here
# Starred values were filed as active, the others as inactive; x = not tested or not shown; ! = repeats disagree. Compounds with a hit are over-represented: about 1.5% of the library has one in this group of screens. Unless noted, no stated cut-off is given here; in the data, active means inhibition above about 6.5%; inactive means the rest.
SMILES,Rin1 Abl inh,TbMetRS inhib,H9c2 protect,PKA-R1A activ,PKA-R2B activ,Rin1 Abl conf,GFP quench-1,others
Cc1noc(C)c1NC(=O)Nc1ccc2c(c1)C(=O)N([C@H](C)CO)C[C@H](C)[C@@H](CN(C)S(=O)(=O)c1ccccc1)O2,9.2*,0,-1,-5,0,0,1,
C/C(=N\Nc1nc2ccccc2[nH]1)c1ccc2c(c1)OCCO2,-2,3,-14,-6,-13,x,x,
O=c1cc(-c2ccc(O)c(O)c2)oc2c(C3O[C@H](CO)[C@@H](O)[C@H](O)[C@H]3O)c(O)cc(O)c12 (stereo partly specified),22*,1,2,6,6,37*,14*,
Cc1ccc(C(=O)Nc2ccc(O)cc2C(=O)O)cc1C,27*,-2,-12,0,-8,16*,0,
O=C(OCCc1cc2ccccc2c(=O)o1)N1CCOCC1,12*,0,8,12,1,2,-4,
C[C@@H]1CCCCO[C@@H](CN(C)S(=O)(=O)c2ccccc2)[C@@H](C)CN([C@H](C)CO)C(=O)c2cc(NS(=O)(=O)c3ccc(F)cc3)ccc2O1,51*,0,-7,-2,6,60*,0,GFP quench DR=>68
Cc1[nH]c2ccccc2c1C(=O)C(=O)N1CCCc2ccccc21,-3,2,-4,4,4,x,x,
COc1cccc(CSc2nnc(CSc3nc4nc(C)cc(C)n4n3)s2)c1,28*,1,-2,-2,5,39*,0,GFP quench DR=>68;GFP quench-2=>68
CCN=c1scc(C)n1/N=C/c1ccc(O)c(O)c1O,20*,0,17,-8,2,16*,12*,
CCOc1ccccc1NC(=O)C(=O)CC(=O)c1ccc(OC)cc1,5,0,49,-16,4,x,x,
CCOC(=O)N1CCC(N2C(=O)c3ccccc3C2Nc2ccc(S(=O)(=O)N(CC)CC)cc2)CC1 (stereo unspecified),11*,0,14,-13,-6,10*,1,
COc1ccc(C(=O)NC(=S)NNC(=O)c2cnccn2)cc1,-2,0,32,5,-1,x,x,
CCOC(=O)C1CCCN(Cc2ccccc2OCC)C1 (stereo unspecified),9.4*,4,3,-11,-3,0,0,
O=C(COc1cccc2c1CCNC2=O)Nc1cccc(C(F)(F)F)c1,-2,0,28,-11,-4,x,x,
O=c1cc2c(=O)oc3cc(O)c(O)oc3c2c(O)c1O,56*,2,-3,2,11,51*,34*,
COc1cc(OC)nc(NC(=O)COC(=O)c2cccc(Cl)c2)n1,1,-1,-11,-3,-11,x,x,
OCCNc1ncnc2c1ncn2[C@H]1CN(Cc2ccc(-c3ccccc3)cc2)C[C@@H](CO)O1,24*,0,3,x,x,28*,0,GFP quench DR=>68
Cc1ccc(C)c(SCC(=O)OCC(=O)Nc2ncc(C(F)(F)F)cc2Cl)c1,9.1*,1,5,-17,-11,0,0,
COCCn1nnnc1C(CC(C)C)N1CCN(c2nc3ccccc3s2)CC1 (stereo unspecified),9.3*,0,13,10,-14,-2,0,
CN(CC(=O)Nc1cccc(F)c1)C(=O)c1ccc2c(c1)NC(=O)CS2,2,4,3,-1,-2,x,x,
CCCCn1c(N)c(N(CC)C(=O)C2COc3ccccc3O2)c(=O)[nH]c1=O (stereo unspecified),3,0,-3,-6,5,x,x,
CN(CCc1ccccc1)C(=O)c1ccc(NC(=O)Cc2ccc(NC(=O)C3CCN(C(=O)c4ccccc4)CC3)cc2)cc1,41*,0,-21,0,2,42*,1,GFP quench DR=>67;GFP quench-2=>68
CCOC(=O)c1c(C)n(C(=O)c2ccco2)c(=O)n1C(=O)c1ccco1,36*,-1,21,-4,-1,35*,-1,GFP quench DR=>67
Cc1cc(C)nc(N/N=C/c2cn[nH]c2-c2ccc(F)cc2)n1,-2,0,2,4,-1,x,x,
O=c1[nH]c2ccccc2nc1-c1nnnn1C1CCCC1,x,0,x,x,x,x,x,
SMILES,Rin1 Abl inh,TbMetRS inhib,H9c2 protect,PKA-R1A activ,PKA-R2B activ,Rin1 Abl conf,GFP quench-1,others
N#C/C(=C\c1ccc(O)c(O)c1)C(=O)Nc1cccc2ncccc12,8.7*,1,55*,5,2,13*,14*,
COc1ccc(C2=Nc3ccccc3N(C(=O)c3ccc(C(F)(F)F)cc3)C2C(=O)Nc2ccc3c(c2)OCCO3)cc1 (stereo unspecified),x,0,x,x,x,x,x,
O=C(Cc1ccc(NC(=O)C2CCN(C(=O)c3ccccc3)CC2)cc1)Nc1ccc(C(=O)N2CCOCC2)cc1,36*,-1,-2,2,11,37*,0,GFP quench DR=>68;GFP quench-2=>68
CCN(CC)C(=O)c1nc(-c2cccc3ccccc23)no1,1,0,-3,0,-11,x,x,
CC(=O)Nc1cc(-c2cccc(N)c2)cn2c(-c3ccc(C(C)=O)cc3)cnc12,-2,0,39,x,x,x,x,
NC(=O)C1CCN(C(=O)c2ccc(NS(=O)(=O)/C=C/c3ccccc3)cc2)CC1,-4,0,0,4,1,x,x,
Cc1ccc(CCNC(=O)c2ccc(NC3=NC4CS(=O)(=O)CC4S3)cc2)cc1 (stereo unspecified),8.5*,0,0,5,-5,9.3*,0,
O=C(Nc1ccc2c(c1)OCCO2)C1c2ccccc2OCC(=O)N1Cc1cccnc1 (stereo unspecified),x,0,x,x,x,x,x,
Oc1c(CN2CCCCC2)cc(COCc2ccccc2)c2cccnc12,14*,0,25,-6,-3,6,1,
COc1ccc(S(=O)(=O)/N=C2\C=C(Nc3ccc(O)cc3)C(=O)c3ccccc32)cc1,-4,2,-6,-7,2,x,x,
Oc1ccc(/C=N/Nc2ccc(Cl)nn2)c(O)c1O,29*,1,13,-7,-1,27*,17*,
CCC(C)c1ccc(S(=O)(=O)N2CCN(C(=O)c3ccc(Cl)c(S(=O)(=O)N4CCOCC4)c3)CC2)cc1 (stereo unspecified),0,0,-11,5,-3,x,x,

# Assay outcomes: PubChem, several laboratories
